Laboratory results from ChEMBL document CHEMBL4425120, “N1-Azinylsulfonyl-1H-indoles: 5-HT6 Receptor Antagonists with Procognitive and Antidepressant-Like Properties” (ACS Med Chem Lett, 2016).
Calls of active or inactive are those of the source. No cut-off for these calls is given here.

What was measured:
Homo sapiens [1] = species: Homo sapiens; assay: Selectivity ratio of Ki for human D2L receptor expressed in HEK293 cells to Ki for human 5-HT6 receptor expressed in HEK293 cells; assay type: cell-based
[2] = molecular target: Muscarinic acetylcholine receptor M5 (Homo sapiens) (UniProt P08912); assay: Displacement of [3H]4-DAMP from human recombinant muscarinic M5 receptor expressed in CHO cells after 60 mins by scintillation counting; assay type: cell-based
Chain of Muscarinic acetylcholine receptor M5 (Homo sapiens) (P08912 whole entry): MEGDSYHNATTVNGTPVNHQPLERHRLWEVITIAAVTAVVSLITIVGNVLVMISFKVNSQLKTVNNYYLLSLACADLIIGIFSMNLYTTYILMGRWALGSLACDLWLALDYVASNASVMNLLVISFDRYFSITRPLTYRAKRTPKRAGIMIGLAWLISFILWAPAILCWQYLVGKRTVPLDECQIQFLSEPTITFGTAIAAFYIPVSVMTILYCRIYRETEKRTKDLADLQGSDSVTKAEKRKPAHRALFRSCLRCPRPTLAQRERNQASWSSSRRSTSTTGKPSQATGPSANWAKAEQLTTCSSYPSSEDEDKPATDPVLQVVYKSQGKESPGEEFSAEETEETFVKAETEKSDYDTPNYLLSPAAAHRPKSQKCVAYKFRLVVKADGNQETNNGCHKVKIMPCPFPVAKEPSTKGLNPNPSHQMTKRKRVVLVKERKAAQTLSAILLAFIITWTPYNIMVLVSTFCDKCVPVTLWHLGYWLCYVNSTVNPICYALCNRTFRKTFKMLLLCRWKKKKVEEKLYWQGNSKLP

D(3) dopamine receptor = D(3) dopamine receptor (Homo sapiens, UniProt P35462); assay: Displacement of [3H]-methyl-spiperone from human recombinant dopamine D3 receptor expressed in CHO cells after 60 mins by scintillation counting; assay type: cell-based
Chain of D(3) dopamine receptor (P35462 whole entry): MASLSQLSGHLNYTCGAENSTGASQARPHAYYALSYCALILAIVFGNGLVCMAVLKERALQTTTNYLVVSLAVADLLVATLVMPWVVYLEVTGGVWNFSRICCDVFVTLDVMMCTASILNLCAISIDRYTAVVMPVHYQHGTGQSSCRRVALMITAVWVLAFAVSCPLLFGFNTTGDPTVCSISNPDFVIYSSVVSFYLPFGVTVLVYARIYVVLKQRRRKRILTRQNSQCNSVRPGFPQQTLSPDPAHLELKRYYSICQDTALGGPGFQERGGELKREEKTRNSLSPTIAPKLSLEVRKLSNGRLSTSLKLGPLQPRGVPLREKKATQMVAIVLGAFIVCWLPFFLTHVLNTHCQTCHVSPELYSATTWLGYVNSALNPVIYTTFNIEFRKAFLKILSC

Rattus norvegicus [3] = assay: Antianxietic activity in Wistar rat assessed as increase in number of licks accepted at 0.3 to 3 mg/kg, ip measured for 5 mins by Vogel conflict drinking test; assay type: functional, organism-based
[4] = Mutagenicity in Salmonella typhimurium TA98 at 0.2 to 16 ug/ml after 48 hrs by Ames test; assay type: toxicity; settings: salmonella enterica subsp. enterica serovar typhimurium
[5] = Mutagenicity in Salmonella typhimurium TA100 at 0.2 to 16 ug/ml after 48 hrs by Ames test; assay type: toxicity; settings: salmonella enterica subsp. enterica serovar typhimurium
[6] = Mutagenicity in Salmonella typhimurium TA1535 at 0.2 to 16 ug/ml after 48 hrs by Ames test; assay type: toxicity; settings: salmonella enterica subsp. enterica serovar typhimurium
Rattus norvegicus [7] = assay: Antidepressant activity in Sprague-Dawley rat assessed as reduction in immobility time at 0.1 mg/kg, ip adminstered 60 mins prior to testing measured for 5 mins by forced swimming test; assay type: functional, organism-based
How it was run: (§1)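 Modified forced swim test in rats with i.p. dosing. Immobility time and climbing time were scored. Data are mean ± SEM, n = 7–8 animals per group, compared against the vehicle-treated group.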

[8] = molecular target: 5-hydroxytryptamine receptor 2A (Homo sapiens, UniProt P28223); assay: Displacement of [3H]-Ketanserin from human 5-HT2A receptor expressed in HEK293 cells by microbeta liquid scintillation counting; assay type: cell-based
Chain of 5-hydroxytryptamine receptor 2A (P28223 whole entry): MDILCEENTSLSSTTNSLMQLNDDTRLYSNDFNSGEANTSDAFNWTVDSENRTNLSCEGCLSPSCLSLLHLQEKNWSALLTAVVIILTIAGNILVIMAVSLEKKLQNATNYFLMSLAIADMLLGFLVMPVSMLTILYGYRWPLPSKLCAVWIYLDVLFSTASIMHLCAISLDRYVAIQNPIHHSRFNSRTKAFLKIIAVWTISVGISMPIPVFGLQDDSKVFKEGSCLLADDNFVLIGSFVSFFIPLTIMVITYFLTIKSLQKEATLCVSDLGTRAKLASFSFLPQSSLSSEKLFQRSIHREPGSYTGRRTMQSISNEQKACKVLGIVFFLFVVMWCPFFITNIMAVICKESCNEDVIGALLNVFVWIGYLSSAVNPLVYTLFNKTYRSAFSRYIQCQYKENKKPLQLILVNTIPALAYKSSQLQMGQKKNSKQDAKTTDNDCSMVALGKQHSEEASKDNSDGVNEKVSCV
How it was run: (§2)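 Ki values reported as the mean of two independent radioligand binding experiments.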

[9] = Drug uptake in Wistar rat brain at 3 mg/kg, ip after 30 mins by LC-MS/MS analysis; assay type: ADME, organism-based; settings: read-out: Drug uptake
How it was run: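 Male Wistar rats received a single 3 mg/kg i.p. dose. Brain and plasma drug levels were measured at 15, 30 and 90 min after dosing. Brain level is expressed as ng/g tissue, alongside the brain-to-plasma concentration ratio.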

Rattus norvegicus [10] = assay: Antidepressant activity in Sprague-Dawley rat assessed as increase in climbing time at 0.1 mg/kg, ip adminstered 60 mins prior to testing measured for 5 mins by forced swimming test; assay type: functional, organism-based; how it was run: as §1
Rattus norvegicus [11] = assay: Antianxietic activity in Wistar rat assessed as increase in number of shocks accepted at 0.3 to 3 mg/kg, ip measured for 5 mins by Vogel conflict drinking test; assay type: functional, organism-based
Homo sapiens [12] = species: Homo sapiens; assay: Selectivity ratio of Ki for human 5-HT7B receptor expressed in HEK293 cells to Ki for human 5-HT6 receptor expressed in HEK293 cells; assay type: cell-based
[13] = molecular target: 5-hydroxytryptamine receptor 6 (Homo sapiens, UniProt P50406); assay: Antagonist activity at human recombinant 5-HT6 receptor expressed in CHO cells assessed as inhibition of serotonin-induced intracellular cAMP accumulation after 30 mins by HTRF assay; assay type: functional, cell-based
Chain of 5-hydroxytryptamine receptor 6 (P50406 whole entry): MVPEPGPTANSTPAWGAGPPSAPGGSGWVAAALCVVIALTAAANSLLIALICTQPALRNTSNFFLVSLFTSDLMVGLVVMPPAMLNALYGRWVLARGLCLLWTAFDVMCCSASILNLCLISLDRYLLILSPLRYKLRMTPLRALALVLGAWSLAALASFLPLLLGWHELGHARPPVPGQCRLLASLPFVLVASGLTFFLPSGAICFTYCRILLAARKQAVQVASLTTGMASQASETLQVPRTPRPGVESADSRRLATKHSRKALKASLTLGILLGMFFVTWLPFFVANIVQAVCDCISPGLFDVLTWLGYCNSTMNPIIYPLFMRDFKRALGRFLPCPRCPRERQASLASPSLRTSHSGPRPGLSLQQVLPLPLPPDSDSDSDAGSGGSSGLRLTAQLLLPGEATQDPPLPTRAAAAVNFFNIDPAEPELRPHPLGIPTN

D(2) dopamine receptor = D(2) dopamine receptor (Homo sapiens, UniProt P14416); assay: Displacement of [3H]-Raclopride from human D2L receptor expressed in HEK293 cells by microbeta liquid scintillation counting; assay type: cell-based; how it was run: as §2
Chain of D(2) dopamine receptor (P14416 whole entry): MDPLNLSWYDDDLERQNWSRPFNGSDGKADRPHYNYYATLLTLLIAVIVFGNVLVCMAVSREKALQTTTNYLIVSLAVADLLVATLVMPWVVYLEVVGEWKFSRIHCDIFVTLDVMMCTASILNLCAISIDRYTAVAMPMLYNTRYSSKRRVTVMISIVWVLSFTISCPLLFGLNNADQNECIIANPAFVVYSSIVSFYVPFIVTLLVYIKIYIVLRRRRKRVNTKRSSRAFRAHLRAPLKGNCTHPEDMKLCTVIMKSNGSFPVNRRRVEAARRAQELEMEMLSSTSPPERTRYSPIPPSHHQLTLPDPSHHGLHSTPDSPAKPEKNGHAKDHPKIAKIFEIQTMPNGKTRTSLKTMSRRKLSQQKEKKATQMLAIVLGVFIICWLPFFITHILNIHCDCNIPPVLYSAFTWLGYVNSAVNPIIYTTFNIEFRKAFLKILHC

Rattus norvegicus [14] = assay: Antianxietic activity in Wistar rat assessed as increase in number of shocks accepted at 0.1 to 1 mg/kg, ip measured for 5 mins by Vogel conflict drinking test; assay type: functional, organism-based
Rattus norvegicus [15] = assay: Antianxietic activity in Wistar rat assessed as increase in number of licks accepted at 0.1 to 1 mg/kg, ip measured for 5 mins by Vogel conflict drinking test; assay type: functional, organism-based

SMILES | Ratio Ki (Homo sapiens [1]) | inhibition [2] | Ki (D(3) dopamine receptor) | Activity (Rattus norvegicus [3]) | Activity [4] | Activity [5] | Activity [6] | Activity (Rattus norvegicus [7]) | Ki [8] | concentration at 0.5 h [9] | Activity (Rattus norvegicus [10]) | Activity (Rattus norvegicus [11]) | Ratio Ki (Homo sapiens [12]) | Kb [13] | Ki (D(2) dopamine receptor) | Activity (Rattus norvegicus [14]) | Activity (Rattus norvegicus [15])
COc1ccc2c(c1)c(C1=CCNCC1)cn2S(=O)(=O)c1cncc2ccccc12 | 70 | 3% | 150 nM | inactive | Non-Toxic | Non-Toxic | Non-Toxic | Active | 3350 nM | 18.6 ng/g | Active | inactive | 70 | 5.6 nM | 3320 nM | – | –
COc1ccc2c(c1)c(C1=CCNCC1)cn2S(=O)(=O)c1ccc2cccnc2c1 | 70 | – | 32 nM | – | Non-Toxic | Non-Toxic | Non-Toxic | – | 1000 nM | 21.9 ng/g | – | – | 70 | 4.4 nM | 240 nM | inactive | inactive
